MT1-MMP act inh: blockers of MT1-MMP proenzyme processing, primary screen, HT1080 RFP-PRO-GFP cells, GFP/RFP fluorescence. GFP/RFP ratio fluorescence, overnight; percent of plate control window, DMSO zero. GFP/RFP ratio change, % at 20 µM. hit rate 0.061% among 360,000;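 active means GFP/RFP ratio change of at least 30% with cell ATP level not reduced by more than half and red fluorescence within 50% of control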
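Compound: 20 µM single dose, 1% DMSO / System: HT1080 RFP-PRO-GFP cells / Controls: DMSO and RFP-L50D-GFP cell wells / Read-out basis: GFP/RFP fluorescence ratio / Schedule: overnight compound exposure at 37 °C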
TMEM16A inh: TMEM16A chloride channel inhibitors, primary screen, cell-based, HTS | HEK293 TMEM16A/YFP iodide influx fluorescence, ionomycin | normalized B-score (activity score, 25-100; higher = stronger inhibition) at 10 µM | hit rate 1.2% among 310,000 | AID 588511, 2011;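 active means ratio plate-corrected score three or more library SD toward inhibition, starting fluorescence score within five deviations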;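 further: score derived from kinetic fluorescence span divided by baseline fluorescence per well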
TMEM16A act: TMEM16A chloride channel activators or potentiators, primary screen, cell-based, HTS. Anoctamin-1 (Mus musculus), Q8BHY3. HEK293 TMEM16A/YFP-H148Q/I152L, iodide quench fluorescence; active compounds read low. B-score at 10 µM. hit rate 0.3% among 340,000. AID 623877, 2012;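 active means fluorescence-ratio B-score plate-corrected deviation score at least 3 library SD below zero, with starting fluorescence score within 5 deviations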;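 further: channel opened by trigger with iodide after compound preincubation; score built on the fluorescence ratio of max minus min over baseline; more negative score means more quench and so TMEM16A activation or potentiation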
DAGLB inhibitor: DAGLB lipase inhibitors, primary screen, biochemical, fluorescence, HTS | Diacylglycerol lipase-beta (Homo sapiens), Q8NCG7 | HEK293T DAGLB membrane lysate, EnzChek fluorogenic substrate | inhibition, % at 5.17 µM | hit rate 0.059% among 340,000 | AID 504411, 2011; in the data active means inhibition above about 34%;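 further: 0% = enzyme with vehicle and 100% = wells lacking enzyme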
Target sequence (Q8NCG7 whole entry, looked up): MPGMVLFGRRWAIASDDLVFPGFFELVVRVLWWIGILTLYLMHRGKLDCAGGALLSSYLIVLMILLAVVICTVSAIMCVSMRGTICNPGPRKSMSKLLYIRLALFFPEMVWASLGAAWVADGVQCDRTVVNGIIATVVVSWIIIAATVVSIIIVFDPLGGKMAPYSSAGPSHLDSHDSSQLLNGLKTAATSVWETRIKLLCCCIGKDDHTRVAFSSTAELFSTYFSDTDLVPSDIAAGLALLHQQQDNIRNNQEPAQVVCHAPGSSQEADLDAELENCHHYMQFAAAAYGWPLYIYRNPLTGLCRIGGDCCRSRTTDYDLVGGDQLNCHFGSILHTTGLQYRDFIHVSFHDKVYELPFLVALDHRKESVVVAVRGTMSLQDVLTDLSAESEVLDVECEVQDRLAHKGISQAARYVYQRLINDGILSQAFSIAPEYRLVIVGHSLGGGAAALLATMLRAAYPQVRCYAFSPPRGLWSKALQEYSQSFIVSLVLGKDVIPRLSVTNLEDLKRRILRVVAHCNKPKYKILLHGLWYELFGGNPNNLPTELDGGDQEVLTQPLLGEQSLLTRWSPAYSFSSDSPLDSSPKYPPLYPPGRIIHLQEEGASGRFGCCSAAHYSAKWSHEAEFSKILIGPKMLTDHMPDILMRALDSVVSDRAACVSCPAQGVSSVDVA
Starred values were filed as active, the others as inactive; i = inactive; nt = not tested or not shown. A selection: hits, their analogues and other compounds. The true share with any hit is near 1.3%.

SMILES	MT1-MMP act inh	TMEM16A inh	TMEM16A act	DAGLB inhibitor
COc1ccc(Cl)cc1NC(=O)CSc1sc2c(O)cc(=O)[nH]c2c1C#N	-1	i	i	7
Cc1ccc(NC(=S)NNc2ncc(C(F)(F)F)cc2Cl)cc1	1	i	i	-4
CN(C)S(=O)(=O)Oc1cccc(C(=O)Nc2ccccc2Cl)c1	4	i	i	0
COc1ccc(CN2CCC[C@]3(N[C@H](c4ccccc4)[C@@H]4C(=O)N(C)C(=O)[C@@H]43)C2=O)cc1	-1	nt	nt	0
N#C/C(=N\Nc1ccc(Cl)cc1)C(N)=S	8	100*	i	4
NC(c1csc(Nc2cc(NCCCO)ncn2)n1)c1ccccc1Cl (stereo not given)	-3	nt	nt	nt
COc1ccc(CSc2ccc(S(=O)(=O)N3CCCC3)cn2)cc1F	-2	nt	nt	-7
CC1([N+](=O)[O-])COC(c2cccc3ccccc23)OC1 (stereo not given)	-2	nt	nt	nt
COc1ccc(NS(=O)(=O)c2ccc(Cl)c(NC(=O)c3ccccc3F)c2)cc1	0	nt	i	-6
CCN(CC(=O)Nc1ccc(N2CCOCC2)cc1)C(=O)c1ccc(C(F)(F)F)cc1	1	i	i	2
CCn1c(SCC(=O)N/N=C/c2c[nH]c3ccccc23)nnc1-c1ccc(C(C)(C)C)cc1	nt	25*	i	-2
CC(C)C(C)(C#N)NC(=O)CSc1nnc(-c2ccncc2)n1Cc1ccccc1 (stereo not given)	0	25*	i	0
O=C(OCCCCN1C(=O)c2ccccc2C1=O)c1ccc(S(=O)(=O)N2CCCC2)cc1	1	25*	i	0
CCOC(=O)c1c(NC(=O)CSc2nnc(-c3c[nH]c4ccccc34)n2C)sc2c1CCCC2	0	i	-21*	0
Cc1ccc(OCCNC(=O)CCNC(=O)c2ccc(Cl)cc2)cc1	-1	nt	-26*	0
Cc1ccc(NC(=O)CSc2nn(-c3ccc(Cl)cc3)c(=S)s2)cc1S(=O)(=O)N(C)C	-6	100*	i	-5
CC(C)CN1C(=S)SC(C)(C)C1n1oc(=O)n(-c2ccc(Cl)cc2)c1=O (stereo not given)	1	100*	i	-10
Cc1cc(=O)n2nc(N3CCCC(C(=O)N4CCc5ccccc54)C3)sc2n1 (stereo not given)	8	i	i	1
O=C(CC1COc2ccccc2O1)NCc1ccccc1 (stereo not given)	2	i	i	1
COc1ccc(OC)c(C(=O)c2c(C)oc3cc([N+](=O)[O-])c(O)c([N+](=O)[O-])c23)c1	1	i	i	14
COc1cc(/C=N/NC(=O)CCn2c3ccccc3c3ccccc32)ccc1O	-6	25*	i	3
COc1cc([N+](=O)[O-])ccc1-c1ccc(/C=C2\C(=O)ON=C2c2ccccc2)o1	-12	nt	-5.7*	2
CCCN1CCc2c(sc(NC(=O)c3ccc(S(=O)(=O)N(C)c4ccccc4)cc3)c2C(N)=O)C1	-35	i	i	-17
Oc1ccc(Cl)c(CN2CCN(c3ncc(Cc4ccccc4)cn3)CC2)c1	4	nt	nt	nt
Cc1cc(=O)n2nc(N3CCCC(C(=O)N4CCOCC4)C3)sc2n1 (stereo not given)	-8	i	-5.5*	5
SMILES	MT1-MMP act inh	TMEM16A inh	TMEM16A act	DAGLB inhibitor
C=CCn1c(C)cc(-c2csc(NCC)n2)c1C	-11	i	-5.4*	0
NS(=O)(=O)c1ccc(CCNC(=O)CCCOc2ccccc2)cc1	3	i	-4.6*	0
CCC(Sc1nc(N)c(NC(=O)c2ccc(Br)o2)c(=O)[nH]1)C(=O)O (stereo not given)	1	i	i	0
CCOC(=O)c1c(NC(C)=O)sc2c(OCC(O)CNC(C)(C)C)c(Br)ccc12 (stereo not given)	-12	i	-7.1*	3
CC(C)(C)c1ccc(-n2ncc3c2CCCC3NC(=O)c2ccncc2)cc1 (stereo not given)	-3	i	i	-2
COc1ccc(-c2csc(NC(C)c3nc4cc(C(F)(F)F)ccc4n3CCOCCO)n2)cc1 (stereo not given)	-5	25*	i	1
Cc1cc(=O)c(C(=O)Nc2cccc(N3CCCC3=O)c2)nn1-c1ccccc1F	3	nt	-46*	0

Screening results (PubChem)
